Results: article PMC33344 (BMC Chemical Biology, 2001)

Columns and labels:
[1] = biological target: bullfrog sympathetic ganglia SPR (bfSPR) (Aquarana catesbeiana, UniProt Q98982); assay: Whole cell recording of M-type K+ current; type: cell-based; details: for inhibition of IM: single bullfrog sympathetic neurons
[2] = Fluorophore spectral analysis; type: physicochemical; details: 10 nM in PBS, pH 7.4
Summary of the method: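 Fluorophore-labelled substance P conjugates were analysed in a spectrofluorometer at 10 nM in PBS, pH 7.4, as solvent. Excitation and emission spectra were recorded for each conjugate, and peak wavelengths were read from the curves.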

Sequence of bullfrog sympathetic ganglia SPR (bfSPR) (Q98982 whole entry): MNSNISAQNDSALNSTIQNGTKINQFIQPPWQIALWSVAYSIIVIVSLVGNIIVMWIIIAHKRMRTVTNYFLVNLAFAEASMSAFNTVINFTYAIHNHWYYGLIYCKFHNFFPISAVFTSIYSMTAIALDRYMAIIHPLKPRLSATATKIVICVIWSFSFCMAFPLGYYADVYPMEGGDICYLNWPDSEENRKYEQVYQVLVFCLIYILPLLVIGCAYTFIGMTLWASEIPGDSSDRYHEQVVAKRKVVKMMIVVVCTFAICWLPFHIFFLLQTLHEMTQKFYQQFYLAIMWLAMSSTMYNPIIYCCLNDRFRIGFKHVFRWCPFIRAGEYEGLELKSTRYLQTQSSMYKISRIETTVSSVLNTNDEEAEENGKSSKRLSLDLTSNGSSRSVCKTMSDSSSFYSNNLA

Row | Compound | inhibition at 0.1 µM ([1]; read-out: inhibition of IM) [%] | inhibition of IM ([1]; 100 nM, 0.1 µM) | inhibition of IM ([1]; 1 μM) | peak excitation [2] [nm] | peak of the emission curve [2] [nm]
1 | CSCC[C@H](NC(=O)[C@H](CC(C)C)NC(=O)CNC(=O)[C@H](Cc1ccccc1)NC(=O)[C@H](Cc1ccccc1)NC(=O)[C@H](CCC(N)=O)NC(=O)[C@H](CCC(N)=O)NC(=O)[C@@H]1CCCN1C(=O)[C@H](CCCCN)NC(=O)[C@@H]1CCCN1C(=O)[C@@H](N)CCCN=C(N)N)C(N)=O [SP, reference compound] | ~70 |  |  |  | 
2 | Alexa 488-SP: Substance P with Alexa 488 covalently linked at Lys3; Molecular Probes product S-13426 |  | did not inhibit IM | did not inhibit IM | 490 | 515
3 | fluorescein-SP: Substance P with fluorescein covalently linked at Lys3; Molecular Probes product S-13424 |  |  |  | 495 | 520
